Results collected from several papers.
Compare with care: the assays were run in different laboratories.
Target: Adenosine receptor A2a (ADORA2A, Homo sapiens, UniProt P29274)
Observed: ligand displacement
Method: radioligand

| SMILES | setting | Ki |
| --- | --- | --- |
| Cc1cccc(-c2nc(N)n(C(=O)CCc3ccccc3)n2)c1 | cell membranes | 250 nM |
| CC(C)CN1CCCn2c1nc1c2c(=O)n(C)c(=O)n1C | cell membranes | 930 nM |
| c1coc(-c2nc3cc(NCCN4CCCCC4)ccc3o2)c1 | cell membranes | 11000 nM |
| c1ccc2[nH]c(-c3nc4ccccc4[nH]3)nc2c1 | cell membranes | 140 nM |
| Nc1nc(I)nc2c1ncn2[C@H]1[C@H](O)[C@H](O)[C@]2(CCl)C[C@H]12 |  | 5350 nM |
| c1coc(-c2nc3cc(CCN4CCCCC4)ccc3o2)c1 | cell membranes | 7000 nM |
| CCNC(=O)[C@H]1O[C@@H](n2cnc3c(N)nc(NN=C[C@H]4CCC=CO4)nc32)[C@H](O)[C@@H]1O |  | 3.76 nM |
| C#CCCCCC(=O)NCCNC(=O)COc1ccc(-c2nc3c([nH]2)c(=O)n(CCC)c(=O)n3CCC)cc1 | cell membranes | 23.2 nM |
| Nc1nc(-c2ccccc2)nn1C(=O)CCc1ccccc1 | cell membranes | 2000 nM |
| CNC(=O)[C@@]12C[C@@H]1[C@@H](n1cnc3c(NCc4cccc(C#CCCCCCc5cn(-c6ccc(F)c(N)c6)nn5)c4)nc(Cl)nc31)[C@H](O)[C@@H]2O | cell membranes | 550 nM |
| C=CN1CCCn2c1nc1c2c(=O)n(C)c(=O)n1C | cell membranes | > 10000 nM |
| CSC[C@@]12C[C@@H]1[C@@H](n1cnc3c(N)nc(I)nc31)[C@H](O)[C@@H]2O |  | 3120 nM |
